Reference: ChEMBL document CHEMBL1177839, “Synthesis and preliminary biological evaluation of novel taspine derivatives as anticancer agents” (Eur J Med Chem, 2010)

How the values were obtained:
[1] = test system: Caco-2; assay: Antiproliferative activity against human Caco-2 cells after 48 hrs by MTT assay; format: functional, cell-based; conditions: Caco-2, 48 h
How it was run: (§1)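 Cells in exponential growth harvested and seeded at 1 ×10⁴ cells/well, incubated 24 h at 37 °C, then exposed to a range of compound concentrations for 48 h. Viability read by MTT; IC₅₀ derived from dose-dependent growth inhibition.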

[2] = test system: A549; assay: Antiproliferative activity against human A549 cells after 48 hrs by MTT assay; format: functional, cell-based; conditions: A549, 48 h; how it was run: as §1
[3] = Antiproliferative activity against human ECV304 cells after 48 hrs by MTT assay; format: cell-based; conditions: ECV-304, 48 h; how it was run: as §1
[4] = test system: HEK293; assay: Antiproliferative activity against human HEK293 cells overexpressing EGFR after 48 hrs by MTT assay; format: cell-based; conditions: HEK293, 48 h; how it was run: as §1
[5] = test system: A-431; assay: Antiproliferative activity against human A431 cells abnormally expressing EGFR after 48 hrs by MTT assay; format: functional, cell-based; conditions: A-431, 48 h; how it was run: as §1
[6] = test system: A-375; assay: Antiproliferative activity against human A375 cells after 48 hrs by MTT assay; format: functional, cell-based; conditions: A-375, 48 h
[7] = test system: SMMC-7721; assay: Antiproliferative activity against human SMMC7721 cells after 48 hrs by MTT assay; format: functional, cell-based; conditions: SMMC-7721, 48 h
[8] = test system: HeLa; assay: Antiproliferative activity against human HeLa cells after 48 hrs by MTT assay; format: functional, cell-based
[9] = test system: HT-29; assay: Antiproliferative activity against human HT-29 cells after 48 hrs by MTT assay; format: functional, cell-based; conditions: HT-29, 48 h
[10] = test system: PANC-1; assay: Antiproliferative activity against human PANC1 cells after 48 hrs by MTT assay; format: functional, cell-based; conditions: PANC-1, 48 h
[11] = test system: MCF7; assay: Antiproliferative activity against human MCF7 cells after 48 hrs by MTT assay; format: functional, cell-based; conditions: MCF7, 48 h

Structure (SMILES) | IC50 [1] [µM] | IC50 [2] [µM] | IC50 [6] [µM] | IC50 [7] [µM] | IC50 [8] [µM] | IC50 [9] [µM] | IC50 [10] [µM] | IC50 [11] [µM] | IC50 [3] [µM] | IC50 [4] [µM] | IC50 [5] [µM]
CNC(=O)c1ccc(OC)c(O)c1-c1c(C(=O)NC)ccc(OC)c1OCCN1CCOCC1 | 75.9 | 259 | 174 | 78.2 | 415 | 122 | 166 | 83.7 | 1360 | 116 | 75.9
CNC(=O)c1ccc(OC)c(OCCN2CCOCC2)c1-c1c(C(=O)NC)ccc(OC)c1OCC(=O)Nc1ccc(F)c(Cl)c1 | 3310 | 194 | 25.1 | 194 | 100 | 44.7 | 110 | 60.4 |  |  | 
CNC(=O)c1ccc(OC)c(OCCN(C)C)c1-c1c(C(=O)NC)ccc(OC)c1OCC(=O)Nc1ccc(F)c(Cl)c1 | 167 | 241 | 242 | 124 | 117 | 133 | 159 | 123 | 57.2 |  | 
CNC(=O)c1ccc(OC)c(OCCN2CCNCC2)c1-c1c(C(=O)NC)ccc(OC)c1OCC(=O)Nc1ccc(F)c(Cl)c1 |  |  |  | 126 |  | 47.2 |  |  |  |  | 
COC(=O)c1cc(OC(=O)c2ccc(OC)c(O)c2)c(OC)cc1CCN(C)C | 110 | 453 |  |  |  |  |  |  |  |  | 
COc1ccc2c(=O)oc3c(OC)cc(CCN(C)C)c4c(=O)oc1c2c34 [TASPINE] | 153 | 4.18 |  |  |  |  |  |  | 22.3 | 16 | 11.2

The next lines start with results.

IC50 [1] [µM] | IC50 [2] [µM] | IC50 [6] [µM] | IC50 [7] [µM] | IC50 [8] [µM] | IC50 [9] [µM] | IC50 [10] [µM] | IC50 [11] [µM] | Structure (SMILES) | IC50 [3] [µM] | IC50 [4] [µM] | IC50 [5] [µM]
104 | 64.7 | 106 | 95.7 | 97.6 | 200 | 217 |  | CNC(=O)c1ccc(OC)c(O)c1-c1c(C(=O)NC)ccc(OC)c1O | 113 | 88 | 104
20.3 | 73.5 | 217 | 109 | 53.4 | 214 | 191 | 109 | CNC(=O)c1ccc(OC)c(O)c1-c1c(C(=O)NC)ccc(OC)c1OCC(=O)Nc1ccc(F)c(Cl)c1 | 72.2 |  | 
3100 | 111 |  |  |  |  |  |  | COC(=O)c1cc(OC(=O)c2cc(O)c(OC)cc2CCN(C)C)ccc1OC |  |  | 
 | 180 |  |  |  |  |  |  | COC(=O)c1cc(OC(=O)c2ccc(OC)c(O)c2)c(OC)cc1CCNc1ccc(F)c(Cl)c1 | 61 |  | 
52.5 | 158 |  |  |  |  |  |  | COC(=O)c1cc(OC(=O)c2ccc(OC)c(O)c2)c(OC)cc1CCN1CCOCC1 | 2.67 |  | 
